ChEMBL document CHEMBL1128218, “New alpha-thiol dipeptide dual inhibitors of angiotensin-I converting enzyme and neutral endopeptidase EC 3.4.24.11” (J Med Chem, 1995)

How the values were obtained:
[1] = target: T1, Angiotensin-converting enzyme (Oryctolagus cuniculus, UniProt P12822); assay: Evaluation of in vitro inhibitory activity against Angiotensin I converting enzyme
T1 sequence (P12822 whole entry): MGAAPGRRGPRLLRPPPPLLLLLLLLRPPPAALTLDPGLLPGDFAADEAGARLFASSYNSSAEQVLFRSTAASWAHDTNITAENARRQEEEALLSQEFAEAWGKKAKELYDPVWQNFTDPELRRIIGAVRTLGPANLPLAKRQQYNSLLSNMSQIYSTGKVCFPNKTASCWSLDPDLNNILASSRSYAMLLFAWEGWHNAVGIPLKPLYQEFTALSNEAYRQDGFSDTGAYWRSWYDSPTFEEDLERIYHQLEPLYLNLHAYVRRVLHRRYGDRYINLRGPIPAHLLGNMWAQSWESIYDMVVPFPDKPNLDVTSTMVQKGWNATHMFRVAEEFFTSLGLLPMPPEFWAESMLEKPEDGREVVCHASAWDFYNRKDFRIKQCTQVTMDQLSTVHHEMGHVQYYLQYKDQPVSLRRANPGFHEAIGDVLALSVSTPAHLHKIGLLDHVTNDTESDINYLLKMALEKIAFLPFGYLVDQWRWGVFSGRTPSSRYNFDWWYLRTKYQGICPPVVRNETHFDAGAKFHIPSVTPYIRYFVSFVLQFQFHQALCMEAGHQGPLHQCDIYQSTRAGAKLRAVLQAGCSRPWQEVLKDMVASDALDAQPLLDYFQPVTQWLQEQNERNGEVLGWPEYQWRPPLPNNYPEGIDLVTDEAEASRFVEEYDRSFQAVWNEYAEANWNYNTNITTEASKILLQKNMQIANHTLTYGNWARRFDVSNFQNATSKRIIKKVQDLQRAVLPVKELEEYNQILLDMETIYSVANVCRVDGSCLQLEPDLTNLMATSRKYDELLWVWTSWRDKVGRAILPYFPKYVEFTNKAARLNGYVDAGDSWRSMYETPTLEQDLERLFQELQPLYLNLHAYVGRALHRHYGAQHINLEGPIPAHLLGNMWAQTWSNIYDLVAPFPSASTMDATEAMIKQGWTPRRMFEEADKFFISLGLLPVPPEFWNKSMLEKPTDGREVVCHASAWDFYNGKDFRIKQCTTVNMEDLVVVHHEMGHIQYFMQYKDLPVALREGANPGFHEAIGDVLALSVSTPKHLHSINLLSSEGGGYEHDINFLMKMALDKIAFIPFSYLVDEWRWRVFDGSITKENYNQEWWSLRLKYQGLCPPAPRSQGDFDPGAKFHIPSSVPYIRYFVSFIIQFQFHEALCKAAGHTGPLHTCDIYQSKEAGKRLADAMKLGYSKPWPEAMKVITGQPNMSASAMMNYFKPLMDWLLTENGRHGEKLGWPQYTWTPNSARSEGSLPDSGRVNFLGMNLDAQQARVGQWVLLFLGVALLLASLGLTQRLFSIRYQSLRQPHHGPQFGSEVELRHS
How it was run: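 Rabbit lung ACE in 300 mM NaCl, 100 mM KH2PO4 (pH 8.3). Enzyme and drug mixed, then hippurylhistidylleucine (2 mg/mL stock) added and incubated 75 min at room temperature. Stopped with 1 N NaOH, o-phthalaldehyde added for 10 min at 25 °C, acidified with HCl, OD read at 360 nm.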

Neprilysin = target: T2, Neprilysin (Rattus norvegicus, UniProt P07861); assay: Evaluation of in vitro inhibitory activity against Neutral endopeptidase
T2 sequence (P07861 whole entry): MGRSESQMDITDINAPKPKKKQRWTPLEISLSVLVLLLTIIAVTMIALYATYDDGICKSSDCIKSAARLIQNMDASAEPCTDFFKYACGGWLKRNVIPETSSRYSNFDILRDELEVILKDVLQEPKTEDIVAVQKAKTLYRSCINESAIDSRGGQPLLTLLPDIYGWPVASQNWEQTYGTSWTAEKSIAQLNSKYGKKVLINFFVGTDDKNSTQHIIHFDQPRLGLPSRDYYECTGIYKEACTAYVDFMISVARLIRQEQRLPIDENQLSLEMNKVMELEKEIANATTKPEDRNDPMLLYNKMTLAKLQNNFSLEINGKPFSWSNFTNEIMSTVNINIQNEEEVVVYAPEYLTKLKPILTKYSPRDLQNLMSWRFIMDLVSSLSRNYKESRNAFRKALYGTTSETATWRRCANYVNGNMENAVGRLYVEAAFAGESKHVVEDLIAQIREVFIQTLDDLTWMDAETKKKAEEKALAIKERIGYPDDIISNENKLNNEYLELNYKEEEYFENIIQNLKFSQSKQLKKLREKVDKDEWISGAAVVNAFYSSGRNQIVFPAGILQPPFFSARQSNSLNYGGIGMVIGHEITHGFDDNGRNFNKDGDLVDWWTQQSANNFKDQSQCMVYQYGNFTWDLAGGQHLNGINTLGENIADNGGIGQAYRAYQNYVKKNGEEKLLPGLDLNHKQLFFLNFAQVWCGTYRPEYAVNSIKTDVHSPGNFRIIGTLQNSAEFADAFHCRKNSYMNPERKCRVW
How it was run: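 Rat kidney cortex membrane homogenate (4.2 μg protein) preincubated 10 min at 25 °C with increasing inhibitor concentrations. Then 500 μM GAAP (final) in 50 mM Tris pH 7.4 with leucine aminopeptidase M, 25 min at 25 °C. Done in duplicate; IC50 from curves of seven points near the IC50.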

[2] = target: T3, Angiotensin-converting enzyme (Rattus norvegicus) (UniProt P47820); details: Plasma; 10 mg/kg
T3 sequence (whole entry): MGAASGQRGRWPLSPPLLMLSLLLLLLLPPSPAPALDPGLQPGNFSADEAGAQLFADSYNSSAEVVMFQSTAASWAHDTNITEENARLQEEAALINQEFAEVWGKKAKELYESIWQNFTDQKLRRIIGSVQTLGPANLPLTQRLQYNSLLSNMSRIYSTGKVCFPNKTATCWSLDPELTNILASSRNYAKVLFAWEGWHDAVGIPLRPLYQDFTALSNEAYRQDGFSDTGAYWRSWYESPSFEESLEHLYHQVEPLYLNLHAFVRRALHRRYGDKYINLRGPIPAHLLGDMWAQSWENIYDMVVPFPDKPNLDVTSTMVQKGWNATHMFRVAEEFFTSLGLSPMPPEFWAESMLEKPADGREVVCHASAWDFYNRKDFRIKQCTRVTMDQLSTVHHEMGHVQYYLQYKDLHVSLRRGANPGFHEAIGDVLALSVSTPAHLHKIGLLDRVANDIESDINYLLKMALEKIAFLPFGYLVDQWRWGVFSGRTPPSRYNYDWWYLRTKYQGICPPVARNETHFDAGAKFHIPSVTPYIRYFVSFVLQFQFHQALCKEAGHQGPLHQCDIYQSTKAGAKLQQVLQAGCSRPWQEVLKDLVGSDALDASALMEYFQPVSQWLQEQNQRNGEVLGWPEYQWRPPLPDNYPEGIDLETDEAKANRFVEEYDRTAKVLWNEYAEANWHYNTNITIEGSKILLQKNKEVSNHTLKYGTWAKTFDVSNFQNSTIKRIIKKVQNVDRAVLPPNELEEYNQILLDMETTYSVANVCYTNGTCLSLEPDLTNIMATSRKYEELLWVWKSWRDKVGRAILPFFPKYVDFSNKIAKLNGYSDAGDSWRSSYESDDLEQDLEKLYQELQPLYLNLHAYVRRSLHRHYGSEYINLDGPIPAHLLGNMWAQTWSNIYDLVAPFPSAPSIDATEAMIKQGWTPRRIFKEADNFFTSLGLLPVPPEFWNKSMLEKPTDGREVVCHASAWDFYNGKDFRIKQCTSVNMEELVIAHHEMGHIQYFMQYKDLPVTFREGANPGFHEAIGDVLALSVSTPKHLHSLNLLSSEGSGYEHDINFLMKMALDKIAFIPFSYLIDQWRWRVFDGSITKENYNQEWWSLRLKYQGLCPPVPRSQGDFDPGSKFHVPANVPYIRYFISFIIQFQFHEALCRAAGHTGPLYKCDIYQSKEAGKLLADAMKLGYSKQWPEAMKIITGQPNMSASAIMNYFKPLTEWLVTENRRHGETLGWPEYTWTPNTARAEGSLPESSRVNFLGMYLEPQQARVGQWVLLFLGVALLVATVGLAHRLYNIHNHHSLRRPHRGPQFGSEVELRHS

[3] = target: T3, Angiotensin-converting enzyme (Rattus norvegicus); assay: Evaluation of plasma inhibition of Angiotensin I converting enzyme activity in conscious rat 6 hour after oral administration at a dose of 10 mg/kg; type: functional, organism-based; set-up: dose 10 mg/kg
How it was run: (§1)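 Male conscious normotensive Sprague-Dawley rats (275-390 g) fitted the day before with femoral arterial and venous catheters under methohexital anesthesia. Three angiotensin-I challenges (300 ng/kg iv) given as baseline. Compound given iv, ia or po (12.3 mg/kg po dose in 3% cornstarch at 1 mg/mL), then AI challenges repeated at set times. Pressor response compared with the mean baseline response and expressed as % inhibition.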

[4] = target: T3, Angiotensin-converting enzyme (Rattus norvegicus); assay: Evaluation of plasma inhibition of Angiotensin I converting enzyme activity in conscious rat 4 hours after ia administration at a dose of 10 mg/kg; type: functional, organism-based; set-up: dose 10 mg/kg; how it was run: as §1
[5] = target: T3, Angiotensin-converting enzyme (Rattus norvegicus); assay: Evaluation of plasma inhibition of Angiotensin I converting enzyme activity in conscious rat 2 hours after ia administration at a dose of 10 mg/kg; type: functional, organism-based; set-up: dose 10 mg/kg; how it was run: as §1
[6] = target: T3, Angiotensin-converting enzyme (Rattus norvegicus); assay: Evaluation of plasma inhibition of Angiotensin I converting enzyme activity in conscious rat 1 hour after ia administration at a dose of 10 mg/kg; type: functional, organism-based; set-up: dose 10 mg/kg; how it was run: as §1
[7] = target: T3, Angiotensin-converting enzyme (Rattus norvegicus); assay: Evaluation of plasma inhibition of Angiotensin I converting enzyme activity in conscious rat 1 hour after oral administration at a dose of 10 mg/kg; type: functional, organism-based; set-up: dose 10 mg/kg
[8] = target: T3, Angiotensin-converting enzyme (Rattus norvegicus); assay: Evaluation of plasma inhibition of Angiotensin I converting enzyme activity in conscious rat 2 hour after oral administration at a dose of 10 mg/kg; type: functional, organism-based; set-up: dose 10 mg/kg
[9] = target: T3, Angiotensin-converting enzyme (Rattus norvegicus); assay: Evaluation of plasma inhibition of Angiotensin I converting enzyme activity in conscious rat 6 hours after ia administration at a dose of 10 mg/kg; type: functional, organism-based; set-up: dose 10 mg/kg; how it was run: as §1
[10] = target: T3, Angiotensin-converting enzyme (Rattus norvegicus); assay: Evaluation of plasma inhibition of Angiotensin I converting enzyme activity in conscious rat 1 hour after intravenous administration at a dose of 10 mg/kg; type: functional, organism-based; set-up: dose 10 mg/kg; how it was run: as §1
[11] = target: T3, Angiotensin-converting enzyme (Rattus norvegicus); assay: Evaluation of plasma inhibition of Angiotensin I converting enzyme activity in conscious rat 2 hours after intravenous administration at a dose of 10 mg/kg; type: functional, organism-based; set-up: dose 10 mg/kg; how it was run: as §1
[12] = target: T3, Angiotensin-converting enzyme (Rattus norvegicus); assay: Evaluation of plasma inhibition of Angiotensin I converting enzyme activity in conscious rat 4 hours after peroral administration at a dose of 12.3 mg/kg; type: functional, organism-based; set-up: dose 12.3 mg/kg; how it was run: as §1
[13] = target: T3, Angiotensin-converting enzyme (Rattus norvegicus); assay: Evaluation of plasma inhibition of Angiotensin I converting enzyme activity in conscious rat 1 hour after peroral administration at a dose of 12.3 mg/kg; type: functional, organism-based; set-up: dose 12.3 mg/kg; how it was run: as §1
[14] = target: T3, Angiotensin-converting enzyme (Rattus norvegicus); assay: Evaluation of plasma inhibition of Angiotensin I converting enzyme activity in conscious rat 6 hours after peroral administration at a dose of 12.3 mg/kg; type: functional, organism-based; set-up: dose 12.3 mg/kg; how it was run: as §1
[15] = target: T3, Angiotensin-converting enzyme (Rattus norvegicus); assay: Evaluation of plasma inhibition of Angiotensin I converting enzyme activity in conscious rat 2 hours after peroral administration at a dose of 12.3 mg/kg; type: functional, organism-based; set-up: dose 12.3 mg/kg; how it was run: as §1

## CC(C)[C@H](S)C(=O)NC1(C(=O)N[C@@H](Cc2c[nH]c3ccc(O)cc23)C(=O)O)CCCC1
[1]
  IC50: 13 nM
Neprilysin
  IC50: 2 nM

## CC(C)[C@H](S)C(=O)NC1(C(=O)N[C@@H](Cc2cccnc2)C(=O)O)CCCC1
[1]
  IC50: 37 nM
Neprilysin
  IC50: 3.1 nM

## C[C@H](CS)C(=O)N1CCC[C@H]1C(=O)O
[2]
  inhibition: 36%
[3]
  inhibition: 13%
[4]
  inhibition: 26%
[5]
  inhibition: 60%
[6]
  inhibition: 96%
[7]
  inhibition: 100%
[8]
  inhibition: 78%
[9]
  inhibition: 3%

## CC(C)[C@H](S)C(=O)NC1(C(=O)N[C@@H](Cc2ccc(O)cc2)C(=O)O)CCCCC1
[10]
  inhibition: 22%
[1]
  IC50: 33 nM
Neprilysin
  IC50: 8.7 nM
[11]
  inhibition: 10%

## CCOC(=O)[C@H](Cc1c[nH]c2ccccc12)NC(=O)C1(NC(=O)[C@@H](SC(C)=O)C(C)C)CCCC1
[12]
  inhibition: 71%
[13]
  inhibition: 83%
[14]
  inhibition: 64%
[15]
  inhibition: 72%

## CC(C)[C@H](S)C(=O)N[C@@H](Cc1ccc(-c2ccccc2)cc1)C(=O)N[C@@H](Cc1ccc(O)cc1)C(=O)O
[1]
  IC50: 62 nM

## COc1ccc(C[C@H](NC(=O)C2(NC(=O)[C@@H](S)C(C)C)CCCC2)C(=O)O)cc1
[1]
  IC50: 19 nM
Neprilysin
  IC50: 2.2 nM

## CC(C)CC(NP(=O)(O)OC1O[C@@H](C)[C@H](O)[C@@H](O)[C@H]1O)C(=O)N[C@@H](Cc1c[nH]c2ccccc12)C(=O)O (single isomer, unassigned) [PHOSPHORAMIDON]
Neprilysin
  IC50: 26 nM

## CC(C)[C@H](S)C(=O)NC1(C(=O)N[C@@H](Cc2ccc(-c3ccccc3)cc2)C(=O)O)CCCC1
[1]
  IC50: 139 nM
Neprilysin
  IC50: 16 nM

## O=C(O)[C@H](Cc1ccc(O)cc1)NC(=O)C1(NC(=O)C2(S)CCCC2)CCCC1
[10]
  inhibition: 3%
[1]
  IC50: 17 nM
Neprilysin
  IC50: 5.2 nM

## O=C(O)CN1C(=O)[C@@H](N[C@@H](CCc2ccccc2)C(=O)O)CCc2ccccc21
[4]
  inhibition: 27%
[5]
  inhibition: 74%
[6]
  inhibition: 100%
[9]
  inhibition: 7%

## CC(C)[C@H](S)C(=O)NC1(C(=O)N[C@@H](Cc2ccc(O)cc2)C(=O)O)CC2CCC1C2 (stereo not given in full)
[1]
  IC50: 65 nM
Neprilysin
  IC50: 15 nM
